These results are taken from ChEMBL document CHEMBL2021854, “2-Aminopyrimidine based 4-aminoquinoline anti-plasmodial agents. Synthesis, biological activity, structure-activity relationship and mode of action studies” (Eur J Med Chem, 2012).

Each structure is given as a SMILES string.

The experiment relates to Vaccinia virus. Kind of experiment: Antiviral activity against Vaccinia virus infected in HEL cells assessed as inhibition of virus-induced cytopathogenicity after 4 days. To be noted: Orthopoxvirus vaccinia, 96 h. It counts as functional, organism-based. Summed up:
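Confluent HEL or HeLa monolayers infected with 100 CCID50 of virus in the presence of varying compound concentrations.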
Background: Cytopathic effects are the visible damage that an infection or toxin causes in cultured cells.
Consider `CCOC(=O)c1c(C)nc(NCCNc2ccnc3cc(Cl)ccc23)nc1-c1ccccc1`, for which the EC50 (in general, the concentration that produces a half-maximal response) was over 4 µM.

Turning to `CCOC(=O)c1c(C)nc(NCCCNc2ccnc3cc(Cl)ccc23)nc1-c1ccccc1`, the EC50 is over 100 µM. With `CCOC(=O)c1c(C)nc(NCCCCNc2ccnc3cc(Cl)ccc23)nc1-c1ccccc1` the figure was over 100 µM.

Consider `CCOC(=O)c1c(C)nc(NCCCNc2ccnc3cc(Cl)ccc23)nc1C`, for which the EC50 is over 100 µM. With `CCOC(=O)c1c(C)nc(NCCCCNc2ccnc3cc(Cl)ccc23)nc1C` the figure was over 100 µM; with `Cc1nc(NCCCNc2ccnc3cc(Cl)ccc23)nc(-c2cccc([N+](=O)[O-])c2)c1C(=O)OC(C)C`, over 4 µM; with `Cc1nc(NCCNc2ccnc3cc(Cl)ccc23)nc(-c2ccccc2[N+](=O)[O-])c1C(=O)OC(C)C`, over 20 µM. Regarding `Cc1nc(NCCCCNc2ccnc3cc(Cl)ccc23)nc(-c2ccccc2[N+](=O)[O-])c1C(=O)OC(C)C`, the EC50 is over 4 µM.

For `Nc1nc2c(ncn2COCCO)c(=O)[nH]1` [ACYCLOVIR], the EC50 is over 250 µM. The same measure for `Nc1nc(O)c2ncn(COC(CO)CO)c2n1` [GANCICLOVIR]: over 100 µM.
